Data on four compounds can be found in ChEMBL document CHEMBL1150304, “Synthesis of new heteroaryl and heteroannulated indoles from dehydrophenylalanines: Antitumor evaluation” (2008).

Common to all, as to assay type: functional
One experiment concerns SF-268. Nature of the experiment: Antitumor activity against human SF268 cells after 48 hrs. As to conditions: SF-268, 48 h. In short, it runs like this:
(§1)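 NCI-derived lines grown as monolayers in RPMI-1640 with 5% heat-inactivated FBS and 2 mM glutamine, 37 °C, 5% CO2. Plated at 1.5 × 10⁵ cells/mL (MCF-7, SF-268) or 0.75 × 10⁴ cells/mL (NCI-H460) and incubated 24 h. Continuous 48 h exposure to five serial concentrations (DMSO ≤0.5%). Sulforhodamine B stain, A492. GI50 is 50% net-growth inhibition from dose-response curves. Experiments run independently in duplicate.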

A further experiment deals with NCI-H460. Nature of the experiment: Antitumor activity against human NCI-H460 cells after 48 hrs. As to conditions: NCI-H460, 48 h. In short, it runs like this:
as §1

In the next experiment the test system is MCF7. Nature of the experiment: Antitumor activity against human MCF7 cells after 48 hrs. The following applies: MCF7, 48 h. In short, it runs like this:
as §1

Each structure is given as a SMILES string.

In general, GI50 refers to the concentration that inhibits growth by half. Read a high GI50 as less potent growth inhibition. `COC(=O)c1[nH]c2ccccc2c1-c1cccc2c1sc1ccccc12`: the GI50 was 17 µM with SF-268, 12.7 µM in the experiment with NCI-H460 and 11 µM in the experiment with MCF7.

On to `COC(=O)c1[nH]c2ccc3c4ccccc4sc3c2c1-c1ccccc1`, for which the values for the GI50 in the experiment with SF-268, in the experiment on NCI-H460 and in the experiment on MCF7 were 50 µM, 40.3 µM and 72.7 µM, respectively.

In the case of `COC(=O)c1[nH]c2ccccc2c1-c1cccc2c1oc1ccccc12`, the concentration for 50% growth inhibition (GI50) in the experiment with SF-268 was 35 µM; with NCI-H460, 18 µM; with MCF7, 26.5 µM.

Turning to `COc1cccc2c1C(=O)c1c(O)c3c(c(O)c1C2=O)C[C@@](O)(C(=O)CO)C[C@@H]3O[C@H]1C[C@H](N)[C@H](O)[C@H](C)O1` [DOXORUBICIN], the 50% growth inhibitory concentration (GI50) in the experiment with SF-268 came to 0.094 µM; in the experiment with NCI-H460, 0.094 µM; in the experiment with MCF7 it was 0.0428 µM.
